Shown are actives, neighbours in structure and some others; about 3.7% of the full set was active somewhere.
core dimer inh – inhibitors of HCV core protein dimerization, primary screen, biochemical, TR-FRET, high-throughput; TR-FRET GST/Flag-core106 dimerization, 1536-well; inhibition, % at 5 µM; hit rate 0.33% among 300,000; AID 1899, 2009;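 active means inhibition above the mean of all tested compounds plus 3 SD, set per screening campaign, cut at about 45% in these data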
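assay system = GST-tagged and Flag-tagged HCV core protein residues 1-106 | controls = unlabelled core106 and no-GST-core106 wells | incubation = compound-protein-antibody incubation 4 h at 22.5 °C | probe or stimulus = Eu donor and XL665 acceptor anti-tag antibodies | read-out = % inhibition based on acceptor/donor emission ratio | signal = TR-FRET 671 and 617 nm emission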
rCAG binder – binders of r(CAG) RNA repeats, primary screen, biochemical, fluorescence | r(CAG) RNA repeat, TO-PRO-1 dye displacement fluorescence | inhibition, % at 3 µM | hit rate 1.3% among 370,000;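 active means inhibition above the plate cutoff, the mean of all test compounds on that plate plus 3 SD, cut at about 35% in these data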;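 further: 0% = DMSO alone and 100% = 100 µM mitoxantrone as full dye displacement; higher means more dye released from RNA so lower well fluorescence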
TAAR1 antag – human TAAR1 antagonists, primary screen, Fluo-8 calcium fluorescence, CHO RD-HGA16 cells. antagonist. inhibition, % at 3 µM. hit rate 1.5% among 360,000. AID 624466, 2012;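 active means inhibition above a per-plate cutoff, the mean inhibition of test compounds on that plate plus 3 SD, cut at about 49% in these data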;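 further: 0% = DMSO plus EC80 beta-PEA response and 100% = DMSO alone without agonist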
Target sequence (Q96RJ0 whole entry, looked up): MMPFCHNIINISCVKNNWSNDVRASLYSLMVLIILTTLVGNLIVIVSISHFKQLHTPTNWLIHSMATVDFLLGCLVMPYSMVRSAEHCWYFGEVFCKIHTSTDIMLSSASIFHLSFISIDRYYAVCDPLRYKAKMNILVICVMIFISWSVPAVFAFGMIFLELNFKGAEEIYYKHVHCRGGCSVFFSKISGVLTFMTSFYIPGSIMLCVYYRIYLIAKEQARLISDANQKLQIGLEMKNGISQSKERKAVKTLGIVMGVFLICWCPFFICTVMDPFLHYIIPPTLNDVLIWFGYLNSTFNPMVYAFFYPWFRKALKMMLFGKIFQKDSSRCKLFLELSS
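Material: CHO RD-HGA16 cells bearing hTAAR1; compound dosing: one-point dosing, 3 µM nominal final; schedule: dye loading 75 min at 37 °C, then 30 min room temperature; measured by: calcium fluorescence with Fluo-8; control set: vehicle and agonist controls; replication: n of 1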
HCV NS3 hel inh – inhibitors of HCV NS3 helicase, primary screen, biochemical, Cy5 molecular beacon fluorescence | NS3 helicase DNA unwinding | AID 1800, 2009 | Hepatitis C virus NS3 helicase | hit rate 0.56% among 290,000 | inhibition, % at 10.9 µM;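 active means inhibition above the mean of all tested compounds plus 3 SD, set per campaign, cut at about 35% in these data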;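 further: 0% = DMSO wells and 100% = thioflavine S control wells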
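System: NS3 helicase fragment of HCV / Schedule: 1 h at 25 °C / Control set: DMSO alone as 0% and 110 µM thioflavine S as 100% / Reagent: Cy5/quencher beacon DNA duplex and ATP to start / Technique: Cy5 fluorescence / Replication: singlicate / Evaluation: % inhibition of end-to-start signal ratio versus controls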
TAAR1 agonist – human TAAR1 agonists, primary screen, Fluo-8 calcium fluorescence, CHO RD-HGA16 cells; vehicle wells 0%, saturating PEA agonist 100%; activation, % at 3 µM; AID 624467, 2012; Trace amine-associated receptor 1 (Homo sapiens), Q96RJ0; hit rate 0.99% among 360,000;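 active means activation above the mean activation of all test compounds in the run plus 3 SD, cut at about 38% in these data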
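test system = CHO RD-HGA16 cells carrying human TAAR1 plus Gα16 | schedule = 17-24 h seeding, 75 min 37 °C dye, 30 min RT | compound dosing = 3 µM single concentration | control set = DMSO and PEA EC100 | replicates = n 1 | signal = Fluo-8 fluorescence, 5 s baseline then 140 s kinetic read | measure = percent activation vs PEA EC100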
TAAR1 ag confirm – human TAAR1 agonists, retest of hits, confirmation, Fluo-8 calcium fluorescence, CHO RD-HGA16 cells; shares compounds with TAAR1 agonist; scaled: DMSO 0%, maximal phenethylamine 100%; activation, % at 3 µM; hit rate 82% among 2,400; AID 651783, 2012;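 active means activation above a cutoff set at the run's mean compound activation plus 3 SD, cut at about 39% in these data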
Ga16 nonsel ag – nonselective calcium mobilization agonists, CHO-Ga16 cells, counter-screen for hTAAR1 agonist project, cell-based, fluorescence, CHO-Ga16 parental line. shares compounds with TAAR1 agonist. Fluo-8 calcium fluorescence; normalized to maximal ATP response, DMSO zero. hit rate 50% among 2,400. AID 651787, 2012. activation, % at 3 µM;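 active means activation above the run cutoff, the mean activation over all tested wells plus 3 SD, cut at about 12% in these data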;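 further: 0% = DMSO wells and 100% = maximal ATP response on the peak over basal ratio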
TAAR1 desens – TAAR1 desensitization by agonist hits, confirmation, counter-screen for TAAR1 agonist project, cell-based, fluorescence, tachyphylaxis. shares compounds with TAAR1 agonist. CHO RD-HGA16 hTAAR1, Fluo-8 calcium, beta-PEA response inhibition. hit rate 46% among 2,400. AID 651951, 2012. inhibition, % at 3 µM;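 active means inhibition above the run cutoff, the mean inhibition of all test compounds plus 3 SD, cut at about 49% in these data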;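 further: beta-PEA stimulus applied at its EC80; loss of beta-PEA calcium signal after compound pretreatment read as receptor desensitization; 0% = DMSO with beta-PEA at EC80 and 100% = DMSO alone without agonist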
Ga16 nonsel ant – inhibition of ATP-evoked calcium response in CHO-Ga16 cells, counter-screen for TAAR1 agonist project, cell-based, fluorescence | shares compounds with TAAR1 agonist | CHO-Ga16 ATP-induced calcium, Fluo-8 fluorescence | inhibition, % at 3 µM | hit rate 39% among 2,400 | AID 651952, 2012;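 active means inhibition above the plate's mean compound inhibition plus 3 SD, computed per plate, cut at about 22% in these data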;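 further: 0% = EC80 ATP with DMSO and 100% = DMSO wells without ATP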
Starred values were filed as active, the others as inactive; x = no result given.

SMILES	core dimer inh	rCAG binder	TAAR1 antag	HCV NS3 hel inh	TAAR1 agonist	TAAR1 ag confirm	Ga16 nonsel ag	TAAR1 desens	Ga16 nonsel ant
COc1ccc2nc(NC(=O)CSCc3c(C)noc3C)sc2c1	-4	3	9	x	0	x	x	x	x
CCCC1=NN2C(=N)/C(=C\c3cc(C)n(Cc4ccccc4)c3C)C(=O)N=C2S1	13	17	101*	1	117*	111*	96*	106*	100*
C[C@H]1CCCN1c1cccc2c1S(=O)(=O)N1CC[C@@H](C1)O2	x	5	x	x	x	x	x	x	x
C[C@@H](C(=O)NCCc1ccccc1)N1C(=O)N2CCc3c([nH]c4ccccc34)[C@@]2(C)C1=O	-1	-4	68*	-35	71*	68*	5	31	13
O=C(CCN1C(=O)/C(=C/c2ccccc2)SC1=S)NC1CCS(=O)(=O)C1 (stereo not drawn)	-2	2	-2	3	5	x	x	x	x
Cc1ccc(S(=O)(=O)NC2=NCN(CCc3ccccc3)CN2)cc1	0	-3	3	0	64*	43*	0	2	8
COc1ccccc1C(O)(c1ccccc1)c1ccccc1OC	x	0	5	x	0	x	x	x	x
Oc1cccc2ccc(Nc3ccccn3)nc12	-12	2	3	-2	48*	58*	2	-5	-4
CCCCCc1ccc(OCCC[n+]2ccccc2)c(CCCCC)c1	1	7	-22	-70	27	x	x	x	x
Cc1nc2sc(C(c3ccco3)N3CCc4ccccc4C3)c(O)n2n1 (stereo not drawn)	16	17	54*	11	76*	96*	8	70*	4
C=CCOC(=O)C(CO)NC(=O)CCCC(=O)O (stereo not drawn)	x	2	x	x	x	x	x	x	x
CCOC(=O)c1cn(Cc2ccccc2)c(C(=O)OC(C)(C)C)c1O	3	-5	68*	x	82*	73*	56*	70*	57*
C=CCC[C@H](Cc1ccc(F)cc1)C(=O)OC[C@H](Cc1c[nH]c2ccccc12)NC(=O)[C@H](CC=C)CC(=O)N[C@H](CO)Cc1ccccc1	x	1	0	x	0	x	x	x	x
Cn1c(=O)cc(NCCc2ccccc2)[nH]c1=O	-2	2	17	0	69*	74*	1	45	7
O=C(C[C@@H]1CC[C@H](NC(=O)Cc2ccccn2)[C@@H](CO)O1)NCCc1ccccc1	x	0	-11	x	47*	63*	2	12	8
Cn1c(NCCc2ccccc2)cc(=O)n(C)c1=O	1	0	x	1	x	x	-1	x	11
c1ccc2c(Cn3ccnc3)c[nH]c2c1	2	-1	13	-14	54*	71*	4	36	7
O=C1OC[C@@H]2CCCN2C(=O)[C@@H](CC(=O)N(CCO)Cc2ccccc2)C/C=C\CC[C@H]1Cc1ccc(F)cc1	x	-5	49	x	16	x	x	x	x
COc1ccc(-n2nc(C(=O)NCC(=O)N3CCCC(C)C3)c3ccccc3c2=O)cc1Cl (stereo not drawn)	12	12	41	-4	18	x	x	x	x
C[C@H](NC(=O)c1[nH]cnc1C(=O)N[C@@H](C)CO)c1ccccc1	x	2	0	x	0	x	x	x	x
CCc1ccc(N2CN(CCc3ccccc3)CNC2=S)cc1	1	-7	59*	-1	95*	83*	2	68*	0
